Measurements pooled from the literature.
Lines come from different studies, so protocols differ.
Target: Casein kinase I isoform alpha (CSNK1A1, Homo sapiens, UniProt P48729)

For `C[C@@H](c1ccc(-n2cnc3c(N)ncnc32)cc1)N1CCc2nn(C)c(Cc3ccccc3)c2C1=O`, the remaining binding was 87% (binding; competition with immobilised ligand; 0.1 µM).
For `Cn1nc(C(F)(F)F)cc1-c1cnc(N2CCc3cc(S(=O)(=O)Nc4c(F)cc(Cl)cc4F)cc(N4CCCC4=O)c32)nc1`, the remaining binding was 86% (cell-free assay; competition with immobilised ligand; 1 µM).
The remaining binding of `C[C@H]1CCN(c2nccc(-c3cnn4ncccc34)n2)C1` is reported as 47% (binding; 1 µM).
`O=C(c1ccc(Nc2nccc(-c3cc4ccccc4s3)n2)cc1)N1CCC(N2CCCC2)CC1` gave a remaining binding of 78% (binding; competition with immobilised ligand; 1 µM).
The remaining binding of `FC(F)(F)Oc1cccc(-c2cnc3ccc(-c4ccncc4)nn23)c1` is reported as 52% (cell-free assay; competition with immobilised ligand; 5 µM).
With `Cc1cnc(Nc2ccc(C(=O)N3CCC(N4CCCC4)CC3)cc2)nc1-c1cc2ccccc2s1` the remaining binding was 60% (binding; competition with immobilised ligand; 1 µM).
The remaining binding of `Cc1cc(C)c(-n2ccn3nc(-c4cccnc4)cc23)cc1NC(=O)c1cc(C#N)cc(S(F)(F)(F)(F)F)c1` is reported as 67% (cell-free assay; competition with immobilised ligand; 0.1 µM).
`F[C@@H]1CCN(c2nccc(-c3cnn4ncccc34)n2)C1` has a remaining binding of 90% (binding; 1 µM).
The remaining binding of `CS(=O)(=O)c1cc(C2(NC(=O)c3cncc4c3cnn4-c3ccc(F)cc3)CC2)ccn1` is reported as 96% (cell-free assay; competition with immobilised ligand; 1 µM).
For `c1cnn2ncc(-c3ccnc(N4CCC45COC5)n3)c2c1`, the remaining binding was 14% (binding; 1 µM).
`COc1cnc(Nc2cccc(S(N)(=O)=O)c2)nc1N1CCN(c2ccccc2)C(=O)C1` has a remaining binding of 93% (binding; competition with immobilised ligand; 1 µM).
`O=C(Nc1c[nH]nc1C(=O)NC1CCNCC1)c1cc(F)cc(F)c1` has a remaining binding of 75% (binding; competition with immobilised ligand; 1 µM).
The remaining binding of `COc1cnc(Nc2cccc(S(N)(=O)=O)c2)nc1N1CCN(c2ccccc2)CC1` is reported as 93% (binding; competition with immobilised ligand; 1 µM).
For `COc1ccc2c(c1)O[C@H](c1ccc(OC)c(OC)c1)C[C@@H]2NC(=O)C1(c2ccc3c(c2)OC(F)(F)O3)CC1`, the remaining binding was 82% (cell-free assay; competition with immobilised ligand; 1 µM).
With `c1cncc(-c2cccc(Nc3nccc(NC4CCCCC4)n3)c2)c1` the remaining binding was 71% (binding; competition with immobilised ligand; 10 µM).
For `CC1=C(C#N)C(c2ccc3c(c2)c(NC(=O)c2ccccc2C)nn3C)C(C#N)=C(C)N1`, the remaining binding was 70% (cell-free assay; competition with immobilised ligand; 1 µM).
`N[C@@H]1CCN(c2nccc(-c3cnn4ncccc34)n2)C1` gave a remaining binding of 12% (binding; 1 µM).
For `O=C(N1CCS(=O)(=O)CC1)N1C[C@H](c2ccc(OC(F)(F)F)cc2)C[C@H](c2nc(C3CC3)no2)C1`, the remaining binding was 100% (cell-free assay; competition with immobilised ligand; 1 µM).
The remaining binding of `CN(C)c1ncc(F)c(-c2cnn3ncccc23)n1` is reported as 98% (binding; 1 µM).
The remaining binding of `O=C(NCCCN1CCOCC1)c1ccc(Nc2nccc(-c3cc4ccccc4s3)n2)cc1` is reported as 74% (binding; competition with immobilised ligand; 1 µM).
`CN(C)c1nccc(-c2cnn3ncccc23)n1` has a remaining binding of 60% (binding; 1 µM).
For `CS(=O)(=O)N1CCCC(NC(=O)[C@H](CCC2CCCCC2)NC(=O)c2ccc(CNc3ncnc4c3nnn4-c3ccccc3)cc2)C1` (stereo partly shown), the remaining binding was 99% (cell-free assay; competition with immobilised ligand; 0.1 µM).
